Measurements taken from publication PMC6558985 (Nature chemical biology, 2019).

Key:
Hs-spastin = molecular target: T1, Hs-spastin (Homo sapiens, UniProt Q9UBP0); experiment: Steady-state ATPase activity, NADH-coupled assay, Hs-spastin wildtype; assay type: biochemical
T1 sequence (Q9UBP0 229-616): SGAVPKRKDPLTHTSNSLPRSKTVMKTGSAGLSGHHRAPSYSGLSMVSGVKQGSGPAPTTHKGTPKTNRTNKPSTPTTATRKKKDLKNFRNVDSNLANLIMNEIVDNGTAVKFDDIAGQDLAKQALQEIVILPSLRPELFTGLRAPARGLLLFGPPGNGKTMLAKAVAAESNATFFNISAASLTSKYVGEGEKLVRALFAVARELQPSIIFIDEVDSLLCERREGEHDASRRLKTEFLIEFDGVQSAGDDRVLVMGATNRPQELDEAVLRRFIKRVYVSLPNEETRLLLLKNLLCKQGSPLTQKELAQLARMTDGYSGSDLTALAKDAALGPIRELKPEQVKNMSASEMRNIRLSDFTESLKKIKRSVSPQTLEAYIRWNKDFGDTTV
Method in brief: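 Recombinant human spastin purified from E. coli. Steady-state ATPase inhibition was measured over a test-compound concentration series at 1 mM ATP. IC50 reported as average ± s.d., n = 3.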

Hs-FIGL1 = molecular target: T2, Hs-FIGL1 (Homo sapiens, UniProt Q6PIW4); experiment: Steady-state ATPase activity, NADH-coupled assay, Hs-FIGL1; assay type: biochemical; settings: 10 µM compound, 0.5 mM MgATP
T2 sequence (Q6PIW4 288-674): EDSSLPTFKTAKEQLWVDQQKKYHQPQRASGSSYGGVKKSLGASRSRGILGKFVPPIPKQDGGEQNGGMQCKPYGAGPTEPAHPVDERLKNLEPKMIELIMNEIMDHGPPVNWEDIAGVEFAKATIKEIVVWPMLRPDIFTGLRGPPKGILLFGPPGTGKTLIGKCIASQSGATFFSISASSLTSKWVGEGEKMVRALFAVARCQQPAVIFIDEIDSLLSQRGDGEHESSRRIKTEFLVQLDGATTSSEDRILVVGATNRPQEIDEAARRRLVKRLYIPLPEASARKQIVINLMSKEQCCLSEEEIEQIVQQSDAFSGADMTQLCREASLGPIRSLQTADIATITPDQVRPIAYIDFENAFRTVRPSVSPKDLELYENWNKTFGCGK
Method in brief: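 Recombinant AAA protein constructs assayed by steady-state ATPase with NADH-coupled read-out at 0.5 mM MgATP, with test compound at 2 µM or 10 µM. Activity is reported as percent of steady-state ATPase activity, average ± s.d., n = 3.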

Dm-spastin WT = molecular target: T3, Dm-spastin WT (Drosophila melanogaster, UniProt Q8I0P1, DEL311-372); experiment: Steady-state ATPase activity, NADH-coupled assay, Dm-spastin wildtype; assay type: biochemical, D. melanogaster; settings: 0.5 mM MgATP
T3 sequence (Q8I0P1 with tags, fused parts or gaps DEL311-372 limits assumed): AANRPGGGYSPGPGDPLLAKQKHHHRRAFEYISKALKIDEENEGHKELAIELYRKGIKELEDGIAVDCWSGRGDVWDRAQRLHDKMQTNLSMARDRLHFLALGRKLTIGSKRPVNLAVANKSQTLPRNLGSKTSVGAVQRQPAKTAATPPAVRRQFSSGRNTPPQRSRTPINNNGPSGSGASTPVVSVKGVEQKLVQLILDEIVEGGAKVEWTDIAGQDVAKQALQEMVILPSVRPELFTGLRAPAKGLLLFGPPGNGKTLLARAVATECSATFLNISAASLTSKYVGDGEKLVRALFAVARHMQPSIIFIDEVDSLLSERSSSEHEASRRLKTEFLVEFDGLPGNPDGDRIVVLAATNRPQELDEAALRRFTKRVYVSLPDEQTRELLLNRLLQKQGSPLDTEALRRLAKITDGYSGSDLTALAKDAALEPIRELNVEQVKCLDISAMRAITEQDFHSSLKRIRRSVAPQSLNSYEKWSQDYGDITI
Method in brief: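 Recombinant Dm-spastin, wildtype or point mutants, assayed by steady-state ATPase with NADH-coupled read-out at 0.5 mM MgATP over a test-compound concentration series. Data were fit to a sigmoidal dose-response equation to give IC50, average ± s.d., n = 3. Separately, rates across ATP concentrations were fit to a cooperative Michaelis-Menten equation for kcat and K1/2.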

[1] = test system: Dm-spastin, Hs-FIGL1, Hs-PCH2, Mm-VCP, Xl-katanin; experiment: Screen of selected kinase inhibitors against five AAA proteins; assay type: biochemical; settings: 10 µM compound, 0.5 mM ATP
Method in brief: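 Five recombinant AAA proteins (Dm-spastin, Hs-FIGL1, Hs-PCH2, Mm-VCP, Xl-katanin) were screened for ATPase activity with each test compound at 10 µM and 0.5 mM MgATP. Activity is expressed as percent of the DMSO control, average of n = 2, binned in 10% steps.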

IC50 (Hs-spastin) | improved potency on Hs-spastin with respect to compound 5 (Hs-spastin; 1 mM ATP) | inhibition of Hs-FIGL1 ATPase activity (Hs-FIGL1) | inhibition of the ATPase activity of Dm-spastin (Dm-spastin WT; 10 µM compound) | potency of Dm-spastin inhibition (dose-dependent analysis) (Dm-spastin WT; IC50 not determined) | inhibition of ATPase activity of at least one of five AAA proteins [1] | SMILES
132 ± 55 nM | ~ 30 fold |  |  |  |  | C[C@@H]1CNCCN1c1nc(Nc2cc(C(C)(C)C)[nH]n2)c2cc[nH]c2n1 [compound 6, (R)-N-(5-(tert-butyl)-1H-pyrazol-3-yl)-2-(2-methylpiperazin-1-yl)-7H-pyrrolo[2,3-d]pyrimidin-4-amine]
 |  | also inhibited Hs-FIGL1 | substantially inhibited | micromolar range | > 50% | N#CCc1ccc(Nc2nc(Nc3cc(C4CC4)[nH]n3)c3ccccc3n2)cc1 [compound 1, 2-(4-((4-((5-cyclopropyl-1H-pyrazol-3-yl)amino)quinazolin-2-yl)amino)phenyl)acetonitrile, reference compound]
